Columns and labels:
[1] = target: T1, Kappa-type opioid receptor (Homo sapiens, UniProt P41145); assay: Binding affinity for […] [3H]diprenorphine against human Opioid receptor kappa expressed in chinese hamster ovary cells (CHO cells); assay type: cell-based
Procedure, shortened: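 Competitive displacement of [3H]diprenorphine binding to membranes from CHO cells stably transfected with human KOR; compounds were first screened at a single concentration.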

[2] = target: T1, Kappa-type opioid receptor; assay: Percent maximal response in enhanced [35S]GTP-gamma-S, binding to human Opioid receptor kappa expressed in CHO cells relative to U50,488H; assay type: functional, cell-based
Procedure, shortened: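 Agonist stimulation of [35S]GTPγS binding to membranes of CHO-hKOR cells; efficacy is maximal response expressed as % of that of U50,488H; means of at least three independent experiments run in duplicate.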

[3] = target: T1, Kappa-type opioid receptor; assay: Concentration required to enhance [35S]GTP-gamma-S, binding to human Opioid receptor kappa expressed in CHO cells; assay type: functional, cell-based
Procedure, shortened: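 [35S]GTPγS binding to membranes of CHO cells stably expressing human KOR; EC50 for agonist-stimulated enhancement of binding; means of at least three independent experiments run in duplicate.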

T1 sequence (P41145 whole entry): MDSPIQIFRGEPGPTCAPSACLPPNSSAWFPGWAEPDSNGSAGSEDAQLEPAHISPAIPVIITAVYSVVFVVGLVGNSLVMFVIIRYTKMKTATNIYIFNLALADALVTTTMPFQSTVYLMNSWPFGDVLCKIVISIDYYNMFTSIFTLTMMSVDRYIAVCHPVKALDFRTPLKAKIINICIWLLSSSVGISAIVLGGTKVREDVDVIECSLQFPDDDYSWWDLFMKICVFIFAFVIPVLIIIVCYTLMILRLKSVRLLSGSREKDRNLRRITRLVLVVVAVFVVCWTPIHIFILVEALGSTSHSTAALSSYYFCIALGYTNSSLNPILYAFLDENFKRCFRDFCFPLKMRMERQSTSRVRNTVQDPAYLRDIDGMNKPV

| SMILES | Ki [1] [nM] | Efficacy [2] [%] | EC50 [3] [nM] |
| --- | --- | --- | --- |
| CCCCOC(=O)[C@@H]1C[C@H](OC(C)=O)C(=O)[C@H]2[C@@]1(C)CC[C@H]1C(=O)O[C@H](c3ccoc3)C[C@]21C | > 1000 |  |  |
| CCCOC(=O)[C@@H]1C[C@H](OC(C)=O)C(=O)[C@H]2[C@@]1(C)CC[C@H]1C(=O)O[C@H](c3ccoc3)C[C@]21C | > 1000 |  |  |
| CC(=O)O[C@H]1C[C@@H](C(=O)NCc2ccccc2)[C@]2(C)CC[C@H]3C(=O)O[C@H](c4ccoc4)C[C@]3(C)[C@H]2C1=O | > 1000 |  |  |
| CC(=O)O[C@H]1C[C@@H](C(=O)NCCO)[C@]2(C)CC[C@H]3C(=O)O[C@H](c4ccoc4)C[C@]3(C)[C@H]2C1=O | > 1000 |  |  |
| CC(=O)O[C@H]1C[C@@H](C(=O)NC2CC2)[C@]2(C)CC[C@@H]3C(=O)O[C@H](c4ccoc4)C[C@]3(C)[C@H]2C1=O | 475 | 95 | 840 |
| C=CCOC(=O)[C@@H]1C[C@H](OC(C)=O)C(=O)[C@H]2[C@@]1(C)CC[C@H]1C(=O)O[C@H](c3ccoc3)C[C@]21C | > 1000 |  |  |
| CC(=O)O[C@H]1C[C@@H](C(=O)NCCC#N)[C@]2(C)CC[C@H]3C(=O)O[C@H](c4ccoc4)C[C@]3(C)[C@H]2C1=O | > 1000 |  |  |
| CC(=O)O[C@H]1C[C@@H](C(=O)N2CCCC2C(=O)OCc2ccccc2)[C@]2(C)CC[C@@H]3C(=O)O[C@H](c4ccoc4)C[C@]3(C)[C@H]2C1=O (some centres undefined) | > 1000 |  |  |
| CC(=O)O[C@H]1C[C@@H](C(=O)NC(Cc2c[nH]cn2)C(=O)OCc2ccccc2)[C@]2(C)CC[C@H]3C(=O)O[C@H](c4ccoc4)C[C@]3(C)[C@H]2C1=O (some centres undefined) | > 1000 |  |  |
| C#CCCCOC(=O)[C@@H]1C[C@H](OC(C)=O)C(=O)[C@H]2[C@@]1(C)CC[C@H]1C(=O)O[C@H](c3ccoc3)C[C@]21C | 201 | 104 | 224 |
| COCOC(=O)[C@@H]1C[C@H](OC(C)=O)C(=O)[C@@H]2[C@@]3(C)C[C@@H](c4ccoc4)OC(=O)[C@H]3CC[C@]21C | 110 | 102 | 191 |
| CC(=O)O[C@H]1C[C@@H](C(=O)O)[C@]2(C)CC[C@H]3C(=O)O[C@H](c4ccoc4)C[C@]3(C)[C@H]2C1=O | > 1000 |  |  |
| C#CCCOC(=O)[C@@H]1C[C@H](OC(C)=O)C(=O)[C@H]2[C@@]1(C)CC[C@H]1C(=O)O[C@H](c3ccoc3)C[C@]21C | > 1000 |  |  |
| COCOC(=O)[C@@H]1C[C@H](OC(C)=O)C(=O)[C@H]2[C@@]1(C)CC[C@H]1C(=O)O[C@H](c3ccoc3)C[C@]21C | 99.6 | 105 | 58.2 |
| CC(=O)O[C@H]1C[C@@H](C(=O)OCc2ccccc2)[C@]2(C)CC[C@H]3C(=O)O[C@H](c4ccoc4)C[C@]3(C)[C@H]2C1=O | > 1000 |  |  |
| CC(=O)O[C@H]1C[C@@H](C(=O)N2CCCC2C(=O)OCc2ccccc2)[C@]2(C)CC[C@H]3C(=O)O[C@H](c4ccoc4)C[C@]3(C)[C@H]2C1=O (some centres undefined) | 210 | 100 | 348 |

| SMILES | Ki [1] [nM] | Efficacy [2] [%] | EC50 [3] [nM] |
| --- | --- | --- | --- |
| CCOC(=O)[C@@H]1C[C@H](OC(C)=O)C(=O)[C@H]2[C@@]1(C)CC[C@H]1C(=O)O[C@H](c3ccoc3)C[C@]21C | 28.5 | 110 | 94.4 |
| CCOC(=O)[C@@H]1C[C@H](OC(C)=O)C(=O)[C@@H]2[C@@]3(C)C[C@@H](c4ccoc4)OC(=O)[C@H]3CC[C@]21C | > 1000 |  |  |
| CC(=O)O[C@H]1C[C@@H](C(=O)NC2CC2)[C@]2(C)CC[C@H]3C(=O)O[C@H](c4ccoc4)C[C@]3(C)[C@H]2C1=O | > 1000 |  |  |
| C#CCCCOC(=O)[C@@H]1C[C@H](OC(C)=O)C(=O)[C@@H]2[C@@]3(C)C[C@@H](c4ccoc4)OC(=O)[C@H]3CC[C@]21C | > 1000 |  |  |
| CCCCCOC(=O)[C@@H]1C[C@H](OC(C)=O)C(=O)[C@H]2[C@@]1(C)CC[C@H]1C(=O)O[C@H](c3ccoc3)C[C@]21C | > 1000 |  |  |
| CC(=O)O[C@H]1C[C@@H](C(=O)NN2CCOCC2)[C@]2(C)CC[C@H]3C(=O)O[C@H](c4ccoc4)C[C@]3(C)[C@H]2C1=O | > 1000 |  |  |
| CCCCCCCCOC(=O)[C@@H]1C[C@H](OC(C)=O)C(=O)[C@H]2[C@@]1(C)CC[C@H]1C(=O)O[C@H](c3ccoc3)C[C@]21C | > 1000 |  |  |
| CC(=O)O[C@H]1C[C@@H](C(=O)NC(C)C(=O)OCc2ccccc2)[C@]2(C)CC[C@@H]3C(=O)O[C@H](c4ccoc4)C[C@]3(C)[C@H]2C1=O (some centres undefined) | > 1000 |  |  |
| CC(=O)O[C@H]1C[C@@H](C(=O)NC(C)C(=O)OCc2ccccc2)[C@]2(C)CC[C@H]3C(=O)O[C@H](c4ccoc4)C[C@]3(C)[C@H]2C1=O (some centres undefined) | 26.9 | 95 | 46.7 |
| CC(=O)O[C@H]1C[C@@H](C(=O)NCCc2ccccc2)[C@]2(C)CC[C@H]3C(=O)O[C@H](c4ccoc4)C[C@]3(C)[C@H]2C1=O | > 1000 |  |  |
| CC(=O)O[C@H]1C[C@@H](C(=O)NC(CO)C(=O)OCc2ccccc2)[C@]2(C)CC[C@H]3C(=O)O[C@H](c4ccoc4)C[C@]3(C)[C@H]2C1=O (some centres undefined) | > 1000 |  |  |
| CC(=O)O[C@H]1C[C@@H](C(=O)O)[C@]2(C)CC[C@@H]3C(=O)O[C@H](c4ccoc4)C[C@]3(C)[C@H]2C1=O | 48.6 | 94 | 74.1 |
| CC(=O)O[C@H]1C[C@@H](C(=O)NN2CCC(C)CC2)[C@]2(C)CC[C@H]3C(=O)O[C@H](c4ccoc4)C[C@]3(C)[C@H]2C1=O | > 1000 |  |  |
| CC(=O)O[C@H]1C[C@@H](C(=O)NCC(=O)OCc2ccccc2)[C@]2(C)CC[C@@H]3C(=O)O[C@H](c4ccoc4)C[C@]3(C)[C@H]2C1=O | > 1000 |  |  |
| CC(=O)O[C@H]1C[C@@H](C(=O)NCC(=O)OCc2ccccc2)[C@]2(C)CC[C@H]3C(=O)O[C@H](c4ccoc4)C[C@]3(C)[C@H]2C1=O | 470 | 105 | 227 |

— ChEMBL document CHEMBL1141037, “Synthesis and in vitro pharmacological studies of C(4) modified salvinorin A analogues” (Bioorg Med Chem Lett, 2005)
